# According to article PMC4429801 (Journal of nuclear medicine : official publication, Society …, 2009):
# Experiments:
# rats = details: 2.3 mmol/kg; cited from earlier work
# CWR22rv1 xenografts [1] = test: Small-animal PET 1 h after tail vein injection; format: in vivo, mice; details: 1 h after administration via tail vein
# Summary of the method: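 CWR22rv1-xenografted nude mice, not fasted, received 11.1 MBq (300 µCi) of the 18F test compound by tail vein. They were held under 2% isoflurane in oxygen (2 L/min) and scanned on a small-animal PET at 1 h for 5 min, using a 350–700 keV window and 6 ns coincidence window. Images were corrected for nonuniformity, dead time and decay, but not for attenuation, scatter or partial volume. %ID/g came from a phantom-derived calibration factor.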
# CWR22rv1 tumors = test: Dual-isotope comparative biodistribution; format: in vivo, mice; details: 1 h after simultaneous tail vein injection
# Summary of the method: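 Nude mice bearing subcutaneous CWR22rv1 xenografts received, by tail vein, 200 µL saline containing 3.7 MBq of the 18F test compound and about 0.0037 MBq 14C-acetate, and were euthanized 1 h later. 18F was γ-counted (400–600 keV, decay-corrected). Samples were then solubilised and held 1 d at 4°C, and 14C was read by liquid scintillation with external-standard quench correction. %ID/g = activity/decay-corrected injected activity/organ weight; n = 4, mean ± SD.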
# CWR22rv1 xenografts [2] = test: Single-isotope in vivo biodistribution; set-up: species or system mice; details: for Tumor uptake of the tracer: tail vein, nude mice
# Summary of the method: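 Nude mice (20–25 g) carried CWR22rv1 tumours grown from 5 × 10^6 cells in medium/Matrigel, injected s.c. at the right forelimb. They received 3.7–5.5 MBq (100–150 µCi) of the 18F test compound in 200 µL saline by tail vein; dose per animal came from syringe readings before and after injection. Organs were harvested at 1, 2, 3 and 4 h and γ-counted (400–600 keV, decay-corrected) for %ID/g and tumour-to-organ ratios; n = 3 per time point, mean ± SD.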
# [3] = Octanol–water partition coefficient study; format: physicochemical; details: 1-octanol/phosphate-buffered saline
# Summary of the method: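 The 18F test compound (20 µL, ~10–20 µCi in saline) was added to 5 mL each of 1-octanol and phosphate-buffered saline at pH 6.4, 7.0, 7.4 or 8.4. The mixture was vortexed 1 min and centrifuged 5 min.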
structure (smiles),measurement,setting,value
CC(F)C(=O)O (stereo not shown) [FPA],Acute toxicity,rats,no acute toxicity
"CC([18F])C(=O)O (stereo not shown) [^18F-FPA, 2-^18F-fluoropropionic acid]",Uptake in the brain (PET),CWR22rv1 xenografts [1],4.6 %ID/g
same,Uptake in the heart (PET),CWR22rv1 xenografts [1],4.0 %ID/g
same,Uptake in the tumor (PET),CWR22rv1 xenografts [1]; CWR22rv1 tumor,4.4 %ID/g
same,"Tumor-to-organ ratio, Blood",CWR22rv1 tumors,1.03
same,"Tumor-to-organ ratio, Bone",CWR22rv1 tumors,4.23
same,"Tumor-to-organ ratio, Brain",CWR22rv1 tumors,1.27
same,"Tumor-to-organ ratio, Kidneys",CWR22rv1 tumors,1.70
same,"Tumor-to-organ ratio, Large intestine",CWR22rv1 tumors,1.91
same,"Tumor-to-organ ratio, Liver",CWR22rv1 tumors,1.26
same,"Tumor-to-organ ratio, Lungs",CWR22rv1 tumors,1.77
same,"Tumor-to-organ ratio, Muscle",CWR22rv1 tumors,1.94
same,"Tumor-to-organ ratio, Small intestine",CWR22rv1 tumors,1.62
same,"Tumor-to-organ ratio, Spleen",CWR22rv1 tumors,1.62
same,"Tumor-to-organ ratio, Stomach",CWR22rv1 tumors,2.80
same,"Tumor-to-organ ratio, Tumor",CWR22rv1 tumors,1.00
same,"Tumor-to-organ ratio, heart",CWR22rv1 tumors,1.30
same,"%ID/g, Blood",CWR22rv1 tumors; n = 4,6.88 ± 0.64 %ID/g
same,"%ID/g, Bone",CWR22rv1 tumors; n = 4,1.68 ± 0.54 %ID/g
same,"%ID/g, Brain",CWR22rv1 tumors; n = 4,5.57 ± 0.33 %ID/g
same,"%ID/g, Heart",CWR22rv1 tumors; n = 4,5.46 ± 0.63 %ID/g
same,"%ID/g, Kidneys",CWR22rv1 tumors; n = 4,4.17 ± 0.60 %ID/g
same,"%ID/g, Large intestine",CWR22rv1 tumors; n = 4,3.71 ± 1.09 %ID/g
same,"%ID/g, Liver",CWR22rv1 tumors; n = 4,5.61 ± 0.50 %ID/g
same,"%ID/g, Lungs",CWR22rv1 tumors; n = 4,4.00 ± 0.26 %ID/g
same,"%ID/g, Muscle",CWR22rv1 tumors; n = 4,3.66 ± 0.50 %ID/g
same,"%ID/g, Small intestine",CWR22rv1 tumors; n = 4,4.37 ± 1.15 %ID/g
same,"%ID/g, Spleen",CWR22rv1 tumors; n = 4,4.36 ± 0.85 %ID/g
same,"%ID/g, Stomach",CWR22rv1 tumors; n = 4,2.53 ± 1.04 %ID/g
same,"%ID/g, Tumor","CWR22rv1 tumors; CWR22rv1 tumors, n = 4",7.08 ± 0.80 %ID/g
same,"Tumor-to-organ ratio, heart","CWR22rv1 xenografts [2]; 1, 2, 3, and 4 h after injection",around 0.95
same,Tumor uptake of the tracer,CWR22rv1 xenografts [2]; 1 h after injection,5.52 ± 0.35 %ID/g
same,Tumor uptake of the tracer,CWR22rv1 xenografts [2]; 2 h after injection,5.53 ± 0.42 %ID/g
same,Tumor uptake of the tracer,CWR22rv1 xenografts [2]; 3 h after injection,5.74 ± 0.54 %ID/g
same,Tumor uptake of the tracer,CWR22rv1 xenografts [2]; 4 h after injection,5.34 ± 0.19 %ID/g
same,Defluorination in vivo,"CWR22rv1 xenografts [2]; PET and biodistribution studies, low bone uptake",no evidence of defluorination
same,logP,[3]; pH 6.4,−2.89 ± 0.02
same,logP,[3]; pH 7.0,−3.08 ± 0.04
same,logP,[3]; pH 7.4,−2.97 ± 0.13
same,logP,[3]; pH 8.4,−3.07 ± 0.03
